Reference: ChEMBL document CHEMBL1158122, “Anti-inflammatory, anti-tumor-promoting, and cytotoxic activities of constituents of marigold (Calendula officinalis) flowers” (J Nat Prod, 2006)

Columns and labels:
[1] = Cytotoxicity against human Raji cells assessed as cell viability at 10 molar ratio; format: cell-based; settings: read-out: Activity
Outline: (§1)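 Raji cells were treated with 32 pmol TPA to induce EBV early antigen activation. The test agent was added at 10, 100, 500 or 1000 mol ratio relative to TPA, and Raji cell viability was measured alongside EA activation.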

[2] = Cytotoxicity against human Raji cells assessed as cell viability at 100 molar ratio; format: cell-based; settings: read-out: Activity; outline: as §1
Raji [3] = assay: Inhibition of TPA-induced EBV-early antigen activation in human Raji cells at 100 molar ratio relative to TPA; format: cell-based; set-up: scale not given: the % may be the effect or the level left; settings: human gammaherpesvirus 4
Raji [4] = assay: Inhibition of TPA-induced EBV-early antigen activation in human Raji cells at 500 molar ratio relative to TPA; format: cell-based; set-up: scale not given: the % may be the effect or the level left; settings: human gammaherpesvirus 4
[5] = Cytotoxicity against human Raji cells assessed as cell viability at 500 molar ratio; format: cell-based; settings: read-out: Activity; outline: as §1
Raji [6] = assay: Inhibition of TPA-induced EBV-early antigen activation in human Raji cells at 1000 molar ratio relative to TPA; format: cell-based; set-up: scale not given: the % may be the effect or the level left; settings: human gammaherpesvirus 4
[7] = Inhibition of TPA-induced EBV-early antigen activation in human Raji cells relative to TPA; format: cell-based, human gammaherpesvirus 4
[8] = Cytotoxicity against human Raji cells assessed as cell viability at 1000 molar ratio; format: cell-based; settings: read-out: Activity; outline: as §1
Raji [9] = assay: Inhibition of TPA-induced EBV-early antigen activation in human Raji cells at 10 molar ratio relative to TPA; format: cell-based; set-up: scale not given: the % may be the effect or the level left; settings: human gammaherpesvirus 4
Mus musculus = assay: Antiinflammatory activity against TPA-induced ear edema in mouse; format: functional
Outline: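 Specific-pathogen-free female ICR mice were housed five per cage at 24 ± 2 °C. Inflammation was induced on the ear with TPA at 1 µg/ear, and the test agent was applied per ear. Ear edema inhibition was expressed as ID50 in mg per ear.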

| Structure (SMILES) | IC50 [7] | viability at 10 molar ratio [1] | viability at 100 molar ratio [2] | Activity (Raji [3]) | Activity (Raji [4]) | viability at 500 molar ratio [5] | Activity (Raji [6]) | viability at 1000 molar ratio [8] | Activity (Raji [9]) | ID50 (Mus musculus) |
| --- | --- | --- | --- | --- | --- | --- | --- | --- | --- | --- |
| COc1cc(-c2oc3cc(O)cc(O)c3c(=O)c2O[C@@H]2O[C@H](CO[C@@H]3O[C@@H](C)[C@H](O)[C@@H](O)[C@H]3O)[C@@H](O)[C@H](O)[C@H]2O[C@@H]2O[C@@H](C)[C@H](O)[C@@H](O)[C@H]2O)ccc1O | 592 molar ratio | > 80% | > 80% | 86% | 64.8% | > 80% | 19.6% | 70% | 100% |  |
| C[C@]12CCC(=O)C=C1CC[C@@H]1[C@@H]2[C@@H](O)C[C@@]2(C)[C@H]1CC[C@]2(O)C(=O)CO [HYDROCORTISONE] |  |  |  |  |  |  |  |  |  | 0.03 mg |
| CC1=C(/C=C/C(C)=C/C=C/C(C)=C/C=C/C=C(C)/C=C/C=C(C)/C=C/C2=C(C)CCCC2(C)C)C(C)(C)CCC1 [BETA CAROTENE] | 397 molar ratio | > 80% | > 80% |  |  | > 80% | 8.6% |  | 100% |  |
| COc1cc(-c2oc3cc(O)cc(O)c3c(=O)c2O[C@@H]2O[C@H](CO)[C@@H](O)[C@H](O)[C@H]2O[C@@H]2O[C@@H](C)[C@H](O)[C@@H](O)[C@H]2O)ccc1O | 574 molar ratio | > 80% | > 80% | 81.1% | 60% | > 80% | 14.1% | 70% | 100% |  |
| COc1ccc2c(c1)c(CC(=O)O)c(C)n2C(=O)c1ccc(Cl)cc1 [INDOMETHACIN] |  |  |  |  |  |  |  |  |  | 0.3 mg |

The next lines start with results.

| IC50 [7] | Structure (SMILES) | viability at 10 molar ratio [1] | viability at 100 molar ratio [2] | Activity (Raji [3]) | Activity (Raji [4]) | viability at 500 molar ratio [5] | Activity (Raji [6]) | viability at 1000 molar ratio [8] | Activity (Raji [9]) | ID50 (Mus musculus) |
| --- | --- | --- | --- | --- | --- | --- | --- | --- | --- | --- |
| 585 molar ratio | COc1cc(-c2oc3cc(O)cc(O)c3c(=O)c2O[C@@H]2O[C@H](CO[C@@H]3O[C@@H](C)[C@H](O)[C@@H](O)[C@H]3O)[C@@H](O)[C@H](O)[C@H]2O)ccc1O [NARCISSIN] | > 80% | > 80% | 84.3% | 62.4% | > 80% | 16.3% | 70% | 100% |  |
| 484 molar ratio | CC1(C)CC[C@]2(C(=O)O[C@@H]3O[C@H](CO)[C@@H](O)[C@H](O)[C@H]3O)CC[C@]3(C)C(=CC[C@@H]4[C@@]5(C)CC[C@H](O[C@@H]6O[C@H](C(=O)O)[C@@H](O)[C@H](O[C@@H]7O[C@H](CO)[C@H](O)[C@H](O)[C@H]7O)[C@H]6O[C@@H]6O[C@H](CO)[C@@H](O)[C@H](O)[C@H]6O)C(C)(C)[C@@H]5CC[C@]43C)[C@@H]2C1 [CALENDULAGYCOSIDE A] | > 80% | > 80% | 75.3% | 52.3% | > 80% | 15.8% | 70% | 75.3% | 0.32 mg |
| 570 molar ratio | O=c1c(O[C@@H]2O[C@H](CO)[C@@H](O)[C@H](O)[C@H]2O)c(-c2ccc(O)c(O)c2)oc2cc(O)cc(O)c12 [ISOQUERCETIN] | > 80% | > 80% | 78.5% | 58% | > 80% | 14.1% | 70% | 100% |  |
| 578 molar ratio | C[C@@H]1O[C@@H](OC[C@H]2O[C@@H](Oc3c(-c4ccc(O)c(O)c4)oc4cc(O)cc(O)c4c3=O)[C@H](O)[C@@H](O)[C@@H]2O)[C@H](O)[C@H](O)[C@H]1O [RUTIN] | > 80% | > 80% |  |  | > 80% |  | 70% | 100% |  |
